Reference: ChEMBL document CHEMBL1143847, “Competitive inhibitors of the CphA metallo-beta-lactamase from Aeromonas hydrophila” (Antimicrob Agents Chemother, 2007)

Assays:
[1] = target: T1, Beta-lactamase (Aeromonas hydrophila, UniProt Q44079); assay: Inhibition of Aeromonas hydrophila beta lactamase CphA by competitive inhibition assay
[2] = target: T1, Beta-lactamase; assay: Inhibition of Aeromonas hydrophila beta lactamase CphA at pH 7.0
[3] = target: T1, Beta-lactamase; assay: Inhibition of Aeromonas hydrophila beta lactamase CphA at pH 8.0
[4] = target: T1, Beta-lactamase; assay: Inhibition of Aeromonas hydrophila beta lactamase CphA at pH 9.0
[5] = target: T1, Beta-lactamase; assay: Inhibition of Aeromonas hydrophila beta lactamase CphA at pH 10.0
[6] = Inhibition of Aeromonas hydrophila beta lactamase CphA N116H-N220G mutant by competitive inhibition assay
Outline: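 Purified double-mutant enzyme (0.03–0.7 nM) in 20 mM HEPES pH 7.0 with 20 μg/ml BSA. Imipenem was varied 20–200 μM at three inhibitor concentrations and without inhibitor, with no preincubation, at 30°C. Initial rates were Hanes-linearized to give the competitive Ki. The dizinc form was run separately with cefotaxime in 20 mM cacodylate pH 6.5, BSA, 100 μM ZnCl2.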

T1 sequence (Q44079 whole entry): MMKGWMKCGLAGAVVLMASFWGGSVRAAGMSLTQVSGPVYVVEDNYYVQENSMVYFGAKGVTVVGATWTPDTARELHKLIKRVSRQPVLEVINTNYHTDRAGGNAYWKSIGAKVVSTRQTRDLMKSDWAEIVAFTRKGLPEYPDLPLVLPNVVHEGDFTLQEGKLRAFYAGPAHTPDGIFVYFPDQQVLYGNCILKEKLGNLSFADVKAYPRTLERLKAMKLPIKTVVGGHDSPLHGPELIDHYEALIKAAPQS

Row | Compound | Ki [1] | Ki [2] | Ki [3] | Ki [4] | Ki [5] | Ki [6]
1 | O=C(O)c1ccc(C(=O)O)nc1 [PYRIDINE-2,5-DICARBOXYLIC ACID] | 420 µM | – | – | – | – | –
2 | O=C(O)c1ccccn1 [2-PICOLINIC ACID] | 5.7 µM | 46 µM | 76 µM | 440 µM | 1100 µM | 13 µM
3 | O=C(O)c1ccncc1C(=O)O | 1100 µM | – | – | – | – | –
4 | O=C(O)c1cccnc1C(=O)O [QUINOLINIC ACID] | 200 µM | – | – | – | – | –
